According to ChEMBL document CHEMBL5236609, “Optimization of 1,2,4-Triazole-3-thiones toward Broad-Spectrum Metallo-β-lactamase Inhibitors Showing Potent Synergistic Activity on VIM- and NDM-1-Producing Clinical Isolates” (J Med Chem, 2022):

Test system: not listed separately
Assay: Inhibition of bacterial VIM-2 (unknown origin) expressed in Escherichia coli EXPRESS BL21(DE3) assessed as inhibition constant by measuring rate of substrate hydrolysis by UV-visible spectrophotometry
Design: species or system Bacteria
Conditions: not given
How it was run: (§1)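 Reporter-substrate assay with purified MBL (1–70 nM final) in 50 mM HEPES pH 7.5 at 30 °C. […] Inhibitor 0.5–1000 μM final. Ki derived from the v0/vi vs [I] slope assuming competitive inhibition, or from a Dixon plot. Ki given when inhibition >70%, otherwise % inhibition at 100 μM. Triplicate.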

| SMILES | Ki [µM] |
| --- | --- |
| O=C(O)[C@H](CCCn1c(Cc2ccccc2)n[nH]c1=S)N(Cc1c[nH]cn1)Cc1c[nH]cn1 | 0.41 |
| O=C(O)[C@H](CCCn1c(-c2ccccc2)n[nH]c1=S)N(Cc1cnccn1)Cc1c[nH]cn1 | 2.4 |
| O=C(O)[C@H](CCCn1c(-c2ccccc2)n[nH]c1=S)N(Cc1cccnc1)Cc1c[nH]cn1 | 1.8 |
| S=c1[nH]nc(-c2ccccc2)n1CCCCN(Cc1c[nH]cn1)Cc1c[nH]cn1 | 1.5 |
| O=C(O)[C@H](CCCn1c(-c2ccccc2)n[nH]c1=S)N(Cc1cnccn1)Cc1cnccn1 | 1.2 |
| O=C(O)[C@H](CCCn1c(-c2ccccc2)n[nH]c1=S)N(Cc1cn[nH]c1)Cc1cn[nH]c1 | 2.5 |
| O=C(O)[C@H](CCCn1c(-c2ccccc2)n[nH]c1=S)N(Cc1c[nH]cn1)Cc1cncs1 | 1.1 |
| O=C(O)[C@H](CCCn1c(-c2ccccc2)n[nH]c1=S)N(Cc1ncc[nH]1)Cc1ncc[nH]1 | 0.9 |

Test system: Bacteria
Assay: Inhibition of bacterial IMP-1 (unknown origin) expressed in Escherichia coli EXPRESS BL21(DE3) assessed as inhibition constant by measuring rate of substrate hydrolysis at 100 uM by UV-visible spectrophotometry relative to control
Conditions: not given
How it was run: as §1

| SMILES | inhibition [%] |
| --- | --- |
| O=C(O)[C@H](CCCn1c(Cc2ccccc2)n[nH]c1=S)N(Cc1c[nH]cn1)Cc1c[nH]cn1 | 54 |
| O=C(O)[C@H](CCCn1c(-c2ccccc2)n[nH]c1=S)N(Cc1cnccn1)Cc1c[nH]cn1 | 43 |
| O=C(O)[C@H](CCCn1c(-c2ccccc2)n[nH]c1=S)N(Cc1cccnc1)Cc1c[nH]cn1 | < 30 |
| S=c1[nH]nc(-c2ccccc2)n1CCCCN(Cc1c[nH]cn1)Cc1c[nH]cn1 | 34 |
| O=C(O)[C@H](CCCn1c(-c2ccccc2)n[nH]c1=S)N(Cc1cnccn1)Cc1cnccn1 | 51 |
| O=C(O)[C@H](CCCn1c(-c2ccccc2)n[nH]c1=S)N(Cc1cn[nH]c1)Cc1cn[nH]c1 | < 30 |
| O=C(O)[C@H](CCCn1c(-c2ccccc2)n[nH]c1=S)N(Cc1c[nH]cn1)Cc1cncs1 | 39 |
| O=C(O)[C@H](CCCn1c(-c2ccccc2)n[nH]c1=S)N(Cc1ncc[nH]1)Cc1ncc[nH]1 | 61 |

Test system: Klebsiella pneumoniae
Assay: Antimicrobial activity against blaVIM-4-producing multidrug-resistant Klebsiella pneumoniae VA-416/02 clinical isolate assessed as meropenem MIC at 32 ug/ml by broth microdilution method (reference value: […] ug/ml)
Format: functional
Conditions: dose 32 µg/ml
How it was run: (§2)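 Inoculum was 5×10^4 CFU/well. Each inhibitor was present at a fixed 32 μg/mL, and MICs were also taken without inhibitor.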

| SMILES | MIC [µg/mL] |
| --- | --- |
| O=C(O)[C@H](CCCn1c(Cc2ccccc2)n[nH]c1=S)N(Cc1c[nH]cn1)Cc1c[nH]cn1 | 0.03 |
| O=C(O)[C@H](CCCn1c(-c2ccccc2)n[nH]c1=S)N(Cc1cnccn1)Cc1c[nH]cn1 | 1 |
| O=C(O)[C@H](CCCn1c(-c2ccccc2)n[nH]c1=S)N(Cc1cccnc1)Cc1c[nH]cn1 | 1 |
| S=c1[nH]nc(-c2ccccc2)n1CCCCN(Cc1c[nH]cn1)Cc1c[nH]cn1 | 1 |
| O=C(O)[C@H](CCCn1c(-c2ccccc2)n[nH]c1=S)N(Cc1cnccn1)Cc1cnccn1 | 2 |
| O=C(O)[C@H](CCCn1c(-c2ccccc2)n[nH]c1=S)N(Cc1cn[nH]c1)Cc1cn[nH]c1 | 1 |
| O=C(O)[C@H](CCCn1c(-c2ccccc2)n[nH]c1=S)N(Cc1c[nH]cn1)Cc1cncs1 | 2 |

Test system: not listed separately
Assay: Inhibition of bacterial VIM-1 (unknown origin) expressed in Escherichia coli EXPRESS BL21(DE3) assessed as inhibition constant by measuring rate of substrate hydrolysis by UV-visible spectrophotometry
Design: species or system Bacteria
Conditions: not given
How it was run: as §1

| SMILES | Ki [µM] |
| --- | --- |
| O=C(O)[C@H](CCCn1c(Cc2ccccc2)n[nH]c1=S)N(Cc1c[nH]cn1)Cc1c[nH]cn1 | 0.12 |
| O=C(O)[C@H](CCCn1c(-c2ccccc2)n[nH]c1=S)N(Cc1cnccn1)Cc1c[nH]cn1 | 3.3 |
| O=C(O)[C@H](CCCn1c(-c2ccccc2)n[nH]c1=S)N(Cc1cccnc1)Cc1c[nH]cn1 | 5.2 |
| S=c1[nH]nc(-c2ccccc2)n1CCCCN(Cc1c[nH]cn1)Cc1c[nH]cn1 | 0.85 |
| O=C(O)[C@H](CCCn1c(-c2ccccc2)n[nH]c1=S)N(Cc1cnccn1)Cc1cnccn1 | 2.5 |
| O=C(O)[C@H](CCCn1c(-c2ccccc2)n[nH]c1=S)N(Cc1cn[nH]c1)Cc1cn[nH]c1 | 3.7 |
| O=C(O)[C@H](CCCn1c(-c2ccccc2)n[nH]c1=S)N(Cc1c[nH]cn1)Cc1cncs1 | 2.5 |
| O=C(O)[C@H](CCCn1c(-c2ccccc2)n[nH]c1=S)N(Cc1ncc[nH]1)Cc1ncc[nH]1 | 0.69 |

Test system: Klebsiella pneumoniae
Assay: Antimicrobial activity against blaVIM-1-producing multidrug-resistant Klebsiella pneumoniae K47-25 clinical isolate assessed as meropenem MIC at 32 ug/ml by broth microdilution method (reference value: […] ug/ml)
Format: functional
Conditions: dose 32 µg/ml
How it was run: as §2

| SMILES | MIC [µg/mL] |
| --- | --- |
| O=C(O)[C@H](CCCn1c(Cc2ccccc2)n[nH]c1=S)N(Cc1c[nH]cn1)Cc1c[nH]cn1 | 0.03 |
| O=C(O)[C@H](CCCn1c(-c2ccccc2)n[nH]c1=S)N(Cc1cnccn1)Cc1c[nH]cn1 | 4 |
| O=C(O)[C@H](CCCn1c(-c2ccccc2)n[nH]c1=S)N(Cc1cccnc1)Cc1c[nH]cn1 | 4 |
| S=c1[nH]nc(-c2ccccc2)n1CCCCN(Cc1c[nH]cn1)Cc1c[nH]cn1 | 4 |
| O=C(O)[C@H](CCCn1c(-c2ccccc2)n[nH]c1=S)N(Cc1cnccn1)Cc1cnccn1 | 4 |
| O=C(O)[C@H](CCCn1c(-c2ccccc2)n[nH]c1=S)N(Cc1cn[nH]c1)Cc1cn[nH]c1 | 2 |
| O=C(O)[C@H](CCCn1c(-c2ccccc2)n[nH]c1=S)N(Cc1c[nH]cn1)Cc1cncs1 | 1 |

Test system: Bacteria
Assay: Inhibition of bacterial NDM-1 (unknown origin) expressed in Escherichia coli EXPRESS BL21(DE3) assessed as inhibition constant by measuring rate of substrate hydrolysis at 100 uM by UV-visible spectrophotometry relative to control
Conditions: not given
How it was run: as §1

| SMILES | inhibition [%] |
| --- | --- |
| O=C(O)[C@H](CCCn1c(-c2ccccc2)n[nH]c1=S)N(Cc1cn[nH]c1)Cc1cn[nH]c1 | < 30 |

Test system: Pseudomonas aeruginosa
Assay: Antimicrobial activity against blaVIM-2-producing multidrug-resistant Pseudomonas aeruginosa VA-182/00 clinical isolate assessed as meropenem MIC at 32 ug/ml by broth microdilution method (reference value: 128 ug/ml)
Format: functional
Conditions: dose 32 µg/ml
How it was run: as §2

| SMILES | MIC [µg/mL] |
| --- | --- |
| O=C(O)[C@H](CCCn1c(Cc2ccccc2)n[nH]c1=S)N(Cc1c[nH]cn1)Cc1c[nH]cn1 | 8 |
| O=C(O)[C@H](CCCn1c(-c2ccccc2)n[nH]c1=S)N(Cc1cnccn1)Cc1c[nH]cn1 | 128 |
| O=C(O)[C@H](CCCn1c(-c2ccccc2)n[nH]c1=S)N(Cc1cccnc1)Cc1c[nH]cn1 | 128 |
| S=c1[nH]nc(-c2ccccc2)n1CCCCN(Cc1c[nH]cn1)Cc1c[nH]cn1 | 128 |
| O=C(O)[C@H](CCCn1c(-c2ccccc2)n[nH]c1=S)N(Cc1cnccn1)Cc1cnccn1 | 128 |
| O=C(O)[C@H](CCCn1c(-c2ccccc2)n[nH]c1=S)N(Cc1cn[nH]c1)Cc1cn[nH]c1 | 128 |
| O=C(O)[C@H](CCCn1c(-c2ccccc2)n[nH]c1=S)N(Cc1c[nH]cn1)Cc1cncs1 | 128 |

Test system: not listed separately
Assay: Inhibition of bacterial VIM-4 (unknown origin) expressed in Escherichia coli EXPRESS BL21(DE3) assessed as inhibition constant by measuring rate of substrate hydrolysis by UV-visible spectrophotometry
Design: species or system Bacteria
Conditions: not given
How it was run: as §1

| SMILES | Ki [µM] |
| --- | --- |
| O=C(O)[C@H](CCCn1c(Cc2ccccc2)n[nH]c1=S)N(Cc1c[nH]cn1)Cc1c[nH]cn1 | 0.12 |
| O=C(O)[C@H](CCCn1c(-c2ccccc2)n[nH]c1=S)N(Cc1cnccn1)Cc1c[nH]cn1 | 1.9 |
| O=C(O)[C@H](CCCn1c(-c2ccccc2)n[nH]c1=S)N(Cc1cccnc1)Cc1c[nH]cn1 | 1.7 |
| S=c1[nH]nc(-c2ccccc2)n1CCCCN(Cc1c[nH]cn1)Cc1c[nH]cn1 | 0.9 |
| O=C(O)[C@H](CCCn1c(-c2ccccc2)n[nH]c1=S)N(Cc1cnccn1)Cc1cnccn1 | 0.63 |
| O=C(O)[C@H](CCCn1c(-c2ccccc2)n[nH]c1=S)N(Cc1cn[nH]c1)Cc1cn[nH]c1 | 0.29 |
| O=C(O)[C@H](CCCn1c(-c2ccccc2)n[nH]c1=S)N(Cc1c[nH]cn1)Cc1cncs1 | 0.77 |
| O=C(O)[C@H](CCCn1c(-c2ccccc2)n[nH]c1=S)N(Cc1ncc[nH]1)Cc1ncc[nH]1 | 0.66 |

Test system: Escherichia coli
Assay: Antimicrobial activity against blaNDM-1-producing multidrug-resistant Escherichia coli SI-004 clinical isolate assessed as meropenem MIC at 32 ug/ml by broth microdilution method (reference value: 64 ug/ml)
Conditions: not given

| SMILES | MIC [µg/mL] |
| --- | --- |
| O=C(O)[C@H](CCCn1c(Cc2ccccc2)n[nH]c1=S)N(Cc1c[nH]cn1)Cc1c[nH]cn1 | 0.06 |
| O=C(O)[C@H](CCCn1c(-c2ccccc2)n[nH]c1=S)N(Cc1cnccn1)Cc1c[nH]cn1 | 8 |
| O=C(O)[C@H](CCCn1c(-c2ccccc2)n[nH]c1=S)N(Cc1cccnc1)Cc1c[nH]cn1 | 64 |
| S=c1[nH]nc(-c2ccccc2)n1CCCCN(Cc1c[nH]cn1)Cc1c[nH]cn1 | 32 |
| O=C(O)[C@H](CCCn1c(-c2ccccc2)n[nH]c1=S)N(Cc1cnccn1)Cc1cnccn1 | 32 |
| O=C(O)[C@H](CCCn1c(-c2ccccc2)n[nH]c1=S)N(Cc1cn[nH]c1)Cc1cn[nH]c1 | 64 |
| O=C(O)[C@H](CCCn1c(-c2ccccc2)n[nH]c1=S)N(Cc1c[nH]cn1)Cc1cncs1 | 32 |

Test system: not listed separately
Assay: Inhibition of bacterial NDM-1 (unknown origin) expressed in Escherichia coli EXPRESS BL21(DE3) assessed as inhibition constant by measuring rate of substrate hydrolysis by UV-visible spectrophotometry
Design: species or system Bacteria
Conditions: not given
How it was run: as §1

| SMILES | Ki [µM] |
| --- | --- |
| O=C(O)[C@H](CCCn1c(Cc2ccccc2)n[nH]c1=S)N(Cc1c[nH]cn1)Cc1c[nH]cn1 | 0.09 |
| O=C(O)[C@H](CCCn1c(-c2ccccc2)n[nH]c1=S)N(Cc1cnccn1)Cc1c[nH]cn1 | 0.89 |
| O=C(O)[C@H](CCCn1c(-c2ccccc2)n[nH]c1=S)N(Cc1cccnc1)Cc1c[nH]cn1 | 34.8 |
| S=c1[nH]nc(-c2ccccc2)n1CCCCN(Cc1c[nH]cn1)Cc1c[nH]cn1 | 9.2 |
| O=C(O)[C@H](CCCn1c(-c2ccccc2)n[nH]c1=S)N(Cc1cnccn1)Cc1cnccn1 | 17.9 |
| O=C(O)[C@H](CCCn1c(-c2ccccc2)n[nH]c1=S)N(Cc1c[nH]cn1)Cc1cncs1 | 13.1 |
| O=C(O)[C@H](CCCn1c(-c2ccccc2)n[nH]c1=S)N(Cc1ncc[nH]1)Cc1ncc[nH]1 | 0.02 |
